What was measured:
[1] = Study 3 food-effect pharmacokinetics; format: in vivo, human
How it was run: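 Open-label two-period crossover in healthy men given 10 mg orally on days 1 and 15, fasted or fed. Fasted dosing followed ≥10 h fasting, with water. Fed dosing came within 10 min after a high-fat breakfast (≥900 kcal, ≥35% fat) eaten within 20 min. Plasma was sampled predose to 168 h; urine was pooled to 168 h. Log-transformed Cmax/AUC were analysed by ANOVA with 90% CI of back-transformed LS mean ratios. Tmax used Wilcoxon signed-rank.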

[2] = system: CYP2E1; conditions: cited from earlier work
[3] = system: CYP1A2; conditions: cited from earlier work
[4] = Study 2 single-dose pharmacokinetics in elderly adults; format: in vivo, human; conditions: for AUC(0-inf) / Cmax / Tmax: human, plasma, oral, 10 mg; for T1/2 / Fe0–120, fraction excreted: single 10 mg; for T1/2: fasted; for Fe0–120, fraction excreted: urine 0 to 120 hours
How it was run: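 Elderly men and women (65–85 y) received a single oral 10 mg dose, fasted, in the morning. Plasma vortioxetine and metabolites were assayed by HPLC-MS/MS after liquid–liquid extraction. Urine was pooled predose and at 24-h intervals to 120 h. Parameters came from noncompartmental analysis. Below-LLOQ concentrations were entered as zero in means. Tmax is median (min–max).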

[5] = system: CYP2A6; conditions: cited from earlier work
[6] = Study 1A single-rising-dose pharmacokinetics; format: in vivo, human; conditions: for Tmax / half-life / AUC(0-inf) / Cmax: human, plasma; for CL/F / Fe0–48, cumulative excretion ratio (% of dose): fasted, men; for Fe0–48, cumulative excretion ratio (% of dose): urine 0 to 48 hours
How it was run: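 Healthy men received single oral doses of 2.5–40 mg. The 2.5 mg cohort was redosed fed (30 min post-breakfast) on day 15 after a 14-day washout. EDTA plasma was sampled predose and 1–216 h postdose; urine was pooled at 0–6, 6–12, 12–24 and 24–48 h. Samples were stored at ≤ −20 °C, liquid–liquid extracted and assayed by HPLC-MS/MS. Parameters came from noncompartmental analysis.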

[7] = system: CYP2D6; conditions: cited from earlier work
[8] = system: CYP2C19; conditions: cited from earlier work
[9] = system: CYP2C9; conditions: cited from earlier work
[10] = system: CYP3A4/5; conditions: cited from earlier work
[11] = system: CYP2C8; conditions: cited from earlier work
[12] = system: healthy adult men; test: Study 3 safety evaluation; format: in vivo, human; conditions: single 10 mg
[13] = Study 1B multiple-dose pharmacokinetics; format: in vivo, human
How it was run: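 Men (5, 10, 20 mg) and women (5, 10 mg) were dosed orally, fed, daily for 12 days. Plasma was sampled on day 1 predose to […]. Urine came from the 5 mg cohort predose days 1–16 then in 24-h intervals, and for 10/20 mg on day 12 at 0–24 h. Analysis was by HPLC-MS/MS and noncompartmental.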

[14] = system: healthy Japanese adults; test: Safety evaluation across all 3 studies; format: in vivo, human; conditions: any of the studies
[15] = system: healthy adult men and women; test: Study 1B safety evaluation; format: in vivo, human
How it was run: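 Double-blind, placebo-controlled (2:1) multiple-dose study. Men received 5, 10 or 20 mg and women 5 or 10 mg, oral and fed, daily on days 1–12. Women were dosed only after that dose was assessed in men. Participants were discharged day 17, with post-study exam day 20. AEs, weight, vitals, 12-lead ECG and clinical labs were recorded. TEAE incidence, intensity and drug relationship were assessed by dose and sex versus placebo.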

[16] = elderly women, n = 7, mean (SD)
[17] = single 2.5 mg, n = 5, mean (SD)
[18] = day 12, female, 5 mg daily, n = 5, mean (SD)
[19] = day 12, female, 10 mg daily, n = 6, mean (SD)
[20] = day 12, male, 5 mg daily, n = 6, mean (SD)
[21] = day 12, male, 10 mg daily, n = 6, mean (SD)
[22] = day 12, male, 20 mg daily, n = 6, mean (SD)

Cc1ccc(Sc2ccccc2N2CCNCC2)c(C)c1 [Vortioxetine, 1‐[2‐(2,4‐dimethylphenylsulfanyl)phenyl]piperazine]
Tmax ([1]; male, human, plasma, oral, 10 mg): 12 h
90%CIs for the LS mean ratios of Cmax and AUC (fed vs fasted) ([1]; single 10 mg, no‐effect boundary 90%CI, 0.8–1.25): within the no‐effect boundary
inhibitory or inducing effect in vitro [2]: No inhibitory or inducing effect
inhibitory or inducing effect in vitro [3]: No inhibitory or inducing effect
AUC(0-inf) ([4]; female): 305 ng·h/mL
Cmax ([4]; female): 4.6 ng/mL
Tmax ([4]; female): 6 h
AUC(0-inf) ([4]; male): 378 ng·h/mL
Cmax ([4]; male): 4.2 ng/mL
Tmax ([4]; male): 6 h
T1/2 ([4]; elderly men, n = 8, mean (SD)): 85.2 (29.8) h
T1/2 [4, 16]: 63.5 (10.7) h
Fe0–120, fraction excreted ([4]; elderly men, n = 8, mean (SD)): 0.0 (0.0) %
Fe0–120, fraction excreted [4, 16]: 0.0 (0.0) %
inhibitory or inducing effect in vitro [5]: No inhibitory or inducing effect
Tmax ([6]; both, po): 6 to 13 h
half-life ([6]; male, oral): 2.08 to 2.92 days
AUC(0-inf) ([6]; male, oral, 2.5 mg): 56.5 ng·h/mL
Cmax ([6]; male, oral, 2.5 mg): 0.8 ng/mL
Tmax ([6]; male, oral, 2.5 mg): 10 h
AUC(0-inf) ([6]; male, oral, 5 mg): 188 ng·h/mL
Cmax ([6]; male, oral, 5 mg): 1.9 ng/mL
Tmax ([6]; male, oral, 5 mg): 10 h
half-life ([6]; male, oral, 5 mg): 2.89 days
AUC(0-inf) ([6]; male, oral, 10 mg): 348 ng·h/mL
Cmax ([6]; male, oral, 10 mg): 3.5 ng/mL
Tmax ([6]; male, oral, 10 mg): 10 h
half-life ([6]; male, oral, 10 mg): 2.75 days
AUC(0-inf) ([6]; male, oral, 20 mg): 560 ng·h/mL
Cmax ([6]; male, oral, 20 mg): 7.7 ng/mL
Tmax ([6]; male, oral, 20 mg): 9 h
AUC(0-inf) ([6]; male, oral, 40 mg): 1310 ng·h/mL
Cmax ([6]; male, oral, 40 mg): 19.4 ng/mL
Tmax ([6]; male, oral, 40 mg): 6.3 h
CL/F [6, 17]: 50 (20) L/h
CL/F ([6]; single 5 mg, n = 6, mean (SD)): 29.6 (10.3) L/h
CL/F ([6]; single 10 mg, n = 6, mean (SD)): 35.2 (19.2) L/h
CL/F ([6]; single 20 mg, n = 6, mean (SD)): 41.4 (17.6) L/h
CL/F ([6]; single 40 mg, n = 4, mean (SD)): 34.0 (13.1) L/h
Fe0–48, cumulative excretion ratio (% of dose) [6, 17]: 0.0 (0.0) %
Fe0–48, cumulative excretion ratio (% of dose) ([6]; single 5 mg, n = 6, mean (SD)): 0.0 (0.0) %
Fe0–48, cumulative excretion ratio (% of dose) ([6]; single 10 mg, n = 6, mean (SD)): 0.007 (0.018) %
Fe0–48, cumulative excretion ratio (% of dose) ([6]; single 20 mg, n = 6, mean (SD)): 0.023 (0.023) %
Fe0–48, cumulative excretion ratio (% of dose) ([6]; single 40 mg, n = 4, mean (SD)): 0.034 (0.017) %
inhibitory or inducing effect in vitro [7]: No inhibitory or inducing effect
inhibitory or inducing effect in vitro [8]: No inhibitory or inducing effect
inhibitory or inducing effect in vitro [9]: No inhibitory or inducing effect
inhibitory or inducing effect in vitro [10]: No inhibitory or inducing effect
inhibitory or inducing effect in vitro [11]: No inhibitory or inducing effect
safety profiles, fasted vs fed [12]: no significant differences in safety profiles
time to reach steady state ([13]; 5‐ and 20‐mg doses in men and 10‐mg dose in women): approximately 12 days
steady state of trough plasma concentrations ([13]; 10‐mg dose in men and 5‐mg dose in women): did not reach steady state even after 12 days
clearance at 12 days ([13]; both, human, plasma, oral): 333 to 867 mL/min
CL/F ([13]; day 1, female, 5 mg daily, fed, n = 5, mean (SD)): 22.3 (19.6) L/h
CL/F ([13]; day 1, female, 10 mg daily, fed, n = 6, mean (SD)): 99.3 (104.7) L/h
CL/F ([13]; day 1, male, 5 mg daily, fed, n = 6, mean (SD)): 30.6 (9.4) L/h
CL/F ([13]; day 1, male, 10 mg daily, fed, n = 6, mean (SD)): 29.1 (12.0) L/h
CL/F ([13]; day 1, male, 20 mg daily, fed, n = 6, mean (SD)): 50.4 (17.1) L/h
CL/F ([13]; day 12, female, 5 mg daily, fed, n = 5, mean (SD)): 20.2 (9.5) L/h
R(AUC), cumulative ratio of AUC values [13, 18]: 6.0 (2.0)
R(Cmax), cumulative ratio of Cmax values [13, 18]: 5.0 (1.5)
CL/F ([13]; day 12, female, 10 mg daily, fed, n = 6, mean (SD)): 69.9 (94.8) L/h
R(AUC), cumulative ratio of AUC values [13, 19]: 5.3 (2.2)
R(Cmax), cumulative ratio of Cmax values [13, 19]: 3.9 (1.5)
CL/F ([13]; day 12, male, 5 mg daily, fed, n = 6, mean (SD)): 33.1 (10.3) L/h
R(AUC), cumulative ratio of AUC values [13, 20]: 5.2 (1.4)
R(Cmax), cumulative ratio of Cmax values [13, 20]: 4.4 (1.1)
CL/F ([13]; day 12, male, 10 mg daily, fed, n = 6, mean (SD)): 23.8 (4.4) L/h
R(AUC), cumulative ratio of AUC values [13, 21]: 6.2 (0.9)
R(Cmax), cumulative ratio of Cmax values [13, 21]: 5.1 (0.6)
CL/F ([13]; day 12, male, 20 mg daily, fed, n = 6, mean (SD)): 51.5 (16.6) L/h
R(AUC), cumulative ratio of AUC values [13, 22]: 3.9 (1.0)
R(Cmax), cumulative ratio of Cmax values [13, 22]: 3.2 (0.7)
AUC(0-t) ([13]; female, human, plasma, oral, 5 mg, AUC0–24, day 1, female, 5 mg daily, fed, n = 5, mean (SD)): 47.1 ng·h/mL
AUC(0-t) ([13]; female, human, plasma, oral, 5 mg, AUC0–24, day 12, female, 5 mg daily, fed, n = 5, mean (SD)): 284 ng·h/mL
half-life ([13]; female, human, plasma, oral, 5 mg, T1/2, day 1, female, 5 mg daily, fed, n = 5, mean (SD)): 4.72 days
half-life ([13]; female, human, plasma, oral, 5 mg, T1/2, day 12, female, 5 mg daily, fed, n = 5, mean (SD)): 3.33 days
AUC(0-t) ([13]; female, human, plasma, oral, 10 mg, AUC0–24, day 1, female, 10 mg daily, fed, n = 6, mean (SD)): 53.3 ng·h/mL
AUC(0-t) ([13]; female, human, plasma, oral, 10 mg, AUC0–24, day 12, female, 10 mg daily, fed, n = 6, mean (SD)): 295 ng·h/mL
half-life ([13]; female, human, plasma, oral, 10 mg, T1/2, day 1, female, 10 mg daily, fed, n = 6, mean (SD)): 1.43 days
half-life ([13]; female, human, plasma, oral, 10 mg, T1/2, day 12, female, 10 mg daily, fed, n = 6, mean (SD)): 2.42 days
average time to reach steady state ([13]; given a median half‐life of 67 hours): 14 days
half-life ([13]; human, plasma, oral, median half‐life, as given in the discussion): 2.79 days
AUC(0-t) ([13]; male, human, plasma, oral, 5 mg, AUC0–24, day 1, male, 5 mg daily, fed, n = 6, mean (SD)): 31.6 ng·h/mL
AUC(0-t) ([13]; male, human, plasma, oral, 5 mg, AUC0–24, day 12, male, 5 mg daily, fed, n = 6, mean (SD)): 163 ng·h/mL
half-life ([13]; male, human, plasma, oral, 5 mg, T1/2, day 1, male, 5 mg daily, fed, n = 6, mean (SD)): 2.83 days
half-life ([13]; male, human, plasma, oral, 5 mg, T1/2, day 12, male, 5 mg daily, fed, n = 6, mean (SD)): 2.42 days
AUC(0-t) ([13]; male, human, plasma, oral, 10 mg, AUC0–24, day 1, male, 10 mg daily, fed, n = 6, mean (SD)): 71 ng·h/mL
AUC(0-t) ([13]; male, human, plasma, oral, 10 mg, AUC0–24, day 12, male, 10 mg daily, fed, n = 6, mean (SD)): 432 ng·h/mL
half-life ([13]; male, human, plasma, oral, 10 mg, T1/2, day 12, male, 10 mg daily, fed, n = 6, mean (SD)): 2.71 days
AUC(0-t) ([13]; male, human, plasma, oral, 20 mg, AUC0–24, day 1, male, 20 mg daily, fed, n = 6, mean (SD)): 110 ng·h/mL
AUC(0-t) ([13]; male, human, plasma, oral, 20 mg, AUC0–24, day 12, male, 20 mg daily, fed, n = 6, mean (SD)): 433 ng·h/mL
half-life ([13]; male, human, plasma, oral, 20 mg, T1/2, day 1, male, 20 mg daily, fed, n = 6, mean (SD)): 1.83 days
half-life ([13]; male, human, plasma, oral, 20 mg, T1/2, day 12, male, 20 mg daily, fed, n = 6, mean (SD)): 2.37 days
Fe0–x, fraction excreted (VOR) ([13]; urine 0 to 24 hours (day 1), female, 5 mg daily, n = 5, mean (SD)): 0.00 (0.0) %
Fe0–x, fraction excreted (VOR) ([13]; urine 0 to 24 hours (day 1), male, 5 mg daily, n = 6, mean (SD)): 0.00 (0.0) %
Fe0–x, fraction excreted (VOR) ([13]; urine 0 to 288 hours (day 12), female, 5 mg daily, n = 5, mean (SD)): 0.0494 (0.087) %
Fe0–x, fraction excreted (VOR) ([13]; urine 0 to 288 hours (day 12), male, 5 mg daily, n = 6, mean (SD)): 0.0072 (0.018) %
deaths or serious AEs [14]: no deaths or serious AEs leading to trial discontinuation were observed
tolerated multiple dose ([15]; healthy men): up to 20 mg
tolerated multiple dose ([15]; healthy women): ≤ 10 mg
intensity of TEAEs ([15]; multiple doses, all groups): all TEAEs were mild in intensity

From article PMC5900865 (Clinical Pharmacology in Drug Development, 2017)
